CHOP UPR activ: activators of apoptotic CHOP UPR arm, primary screen, cell-based, CHO-CHOP luciferase reporter, luminescence, uHTS. UPR activation; percent of tunicamycin response over DMSO baseline. activation, % at 10 µM. hit rate 0.34% among 330,000;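 active = at 10 µM dose, activation of 40% or more, normalized to positive control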;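 also: 100% = tunicamycin at 10 µg/mL and 0% = DMSO alone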
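System: CHO-CHOP luciferase reporter cell line | Buffer or medium: F12 medium containing 10% fetal bovine serum | Doses: One dose, 10 µM in 0.5% DMSO | Times: 6 h compound exposure at 37 °C after overnight seeding | Signal: Luciferase luminescence | Read-out: % activation vs tunicamycin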
XBP1 UPR activ: activators of adaptive XBP1 UPR arm, primary screen, cell-based, CHO-XBP1 luciferase reporter, luminescence, uHTS; IRE1-XBP1 UPR activation; percent of tunicamycin response, DMSO as zero; activation, % at 20 µM; hit rate 0.33% among 330,000; AID 463104, 2010;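 active = versus positive control, 20 µM dose yields 30% or more activation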;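 also: 100% = tunicamycin at 10 µg/mL and 0% = DMSO only wells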
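incubation = overnight seeding at 37 °C, 6 h compound treatment at 37 °C | assay system = CHO-XBP1 cells stably carrying IRE1-XBP1-driven luciferase reporter | input = 1000 cells per well | detection = luciferase luminescence | dosing = single point, 20 µM final compound, 1% DMSO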
Mdm2 MdmX PPI: inhibitors of human Mdm2-MdmX association, primary screen, cell-based, luminescence, split luciferase, SaOS-2, uHTS; Protein Mdm4 (Homo sapiens) + E3 ubiquitin-protein ligase Mdm2 (Homo sapiens), …; SaOS-2 split-luciferase Mdm2/MdmX complementation; inhibition, % at 8 µM; hit rate 3% among 330,000; AID 485346, 2010;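 active = inhibition of at least 50% at 8 µM in the primary screen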
Exocytosis inh: LAMP-1 surface exposure blockers, TALL-104 cells – cell-based, flow cytometry, MLPCN library, primary screen; TALL-104 LAMP-1 surface exposure; cells stimulated with thapsigargin and PMA; hit rate 0.66% among 360,000; inhibition, % at 10 µM; AID 651702, 2012;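 active = inhibition above about 55%, limit read from the data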
ABHD5 PLIN5 PPI: ABHD5-PLIN5 interaction inhibitors, primary screen, cell lysate, split luciferase complementation, luminescence; Perilipin-5 (Homo sapiens) + 1-acylglycerol-3-phosphate O-acyltransferase ABHD5 (Homo …; Split G. princeps luciferase complementation, 4 h; inhibition, % at 4 µM; hit rate 0.78% among 360,000; AID 602281, 2012;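 active = inhibition above the mean inhibition across every tested compound plus 3 SD, cut at about 22% in these data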;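 also: 0% = DMSO only wells and the 100% control is not disclosed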
Target sequence (Q00G26 whole entry, looked up): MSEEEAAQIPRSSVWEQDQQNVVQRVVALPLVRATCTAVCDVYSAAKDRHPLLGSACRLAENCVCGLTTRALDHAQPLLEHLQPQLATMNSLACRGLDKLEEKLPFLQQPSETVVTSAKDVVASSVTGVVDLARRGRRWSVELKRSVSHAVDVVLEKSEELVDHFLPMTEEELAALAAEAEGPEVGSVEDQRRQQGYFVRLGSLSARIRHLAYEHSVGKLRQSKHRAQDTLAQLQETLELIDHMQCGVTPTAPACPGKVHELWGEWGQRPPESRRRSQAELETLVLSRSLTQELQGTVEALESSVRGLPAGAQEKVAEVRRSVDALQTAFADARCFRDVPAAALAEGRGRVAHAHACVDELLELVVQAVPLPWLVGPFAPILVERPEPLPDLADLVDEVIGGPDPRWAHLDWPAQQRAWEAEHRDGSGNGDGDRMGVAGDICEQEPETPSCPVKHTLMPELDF
Target sequence (Q8WTS1 whole entry, looked up): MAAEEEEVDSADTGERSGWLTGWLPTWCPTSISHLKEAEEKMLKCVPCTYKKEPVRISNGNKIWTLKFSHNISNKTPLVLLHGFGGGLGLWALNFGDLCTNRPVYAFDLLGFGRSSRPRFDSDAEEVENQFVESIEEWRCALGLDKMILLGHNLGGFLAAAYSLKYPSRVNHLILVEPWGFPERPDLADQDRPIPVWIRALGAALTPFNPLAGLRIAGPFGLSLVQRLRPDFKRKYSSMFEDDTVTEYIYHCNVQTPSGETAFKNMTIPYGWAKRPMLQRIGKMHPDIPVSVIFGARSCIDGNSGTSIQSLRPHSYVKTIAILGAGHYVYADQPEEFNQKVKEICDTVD
Mdm2-MdmX conf: Mdm2-MdmX complex disruptors, retested hits, confirmation, luminescence, single concentration. shares compounds with Mdm2 MdmX PPI. Mdm2-MdmX binding, luminescent assay. inhibition, % at 8 µM. hit rate 55% among 10,000. AID 489028, 2010; in the data active = inhibition above about 40%
FLuc counter: full-length luciferase signal inhibition, confirmation, counter-screen for Mdm2/MdmX interaction inhibitor project, cell-based, single concentration, SaOS-2 | shares compounds with Mdm2 MdmX PPI | SaOS-2 full-length luciferase counterscreen, luminescence | inhibition, % at 8 µM | hit rate 77% among 6,200 | AID 504607, 2011;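 active = mean inhibition at 8 µM reaching about 37%, which flags the compound as non-specific, limit read from the data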;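 also: p53-null SaOS-2 cells with luciferase driven by a doxycycline-inducible promoter; compound on cells about two nights before reading with doxycycline added after day one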
* hit, by the source's call; x = no result given. Hits are enriched below; roughly 4% of the tested compounds scored in any of these assays.

SMILES	CHOP UPR activ	XBP1 UPR activ	Mdm2 MdmX PPI	Exocytosis inh	ABHD5 PLIN5 PPI	Mdm2-MdmX conf	FLuc counter
COc1ccccc1N(C(=O)CCl)c1cn(C(C)=O)c2ccccc12	35.5	-3.2	96.1*	27.4	7.1	100.1*	52.4*
N#C/C(=C\c1cccc(O)c1)C(=O)N1CCCCC1	0.9	0.6	14.3	0.3	17.2	x	x
COc1cccc(-c2sc3ccc(OC)cc3c2-c2ccc(C(N)=O)cc2)c1	2.9	0.3	-0.7	0.2	0.4	x	x
COc1cc(OC)cc(C(=O)NC(=S)NNC(=O)c2cnccn2)c1	0.2	4.4	59.6*	7.9	4.6	34.4	x
COC(=O)C1=C(C)NC(c2c(O)ccc3ccccc23)C(C(=O)OC)=C1C (stereo not given)	-0.6	-2.6	-9.5	0.2	7.5	x	x
O=C(Cc1cccc2ccccc12)NC(NC(=S)Nc1ccccc1Cl)C(Cl)(Cl)Cl (stereo not given)	0.0	0.0	-49.6	0.1	-11.8	x	x
COC(=O)c1cnc(Oc2ccc(NC(=O)NC(=O)c3c(OC)cccc3OC)cc2)cc1C(F)(F)F	2.2	21.1	76.1*	-4.5	2.5	57.5*	80.0*
COc1ccc(-c2nn(C)c(=O)c3ccccc23)cc1NS(C)(=O)=O	-2.5	2.5	68.2*	-1.9	0.4	27.1	x
O=c1[nH]c(=O)n(Cc2ccco2)c2c1C(C(F)(F)F)(C(F)(F)F)N=C(C1CCCCC1)N2	-3.3	-2.1	5.5	-2.5	-7.8	x	x
COc1ccc2c(c1)c(C(C)=O)c(C)n2-c1ccc(C(C)=O)cc1	-1.8	-5.2	61.3*	-12.2	2.3	60.6*	40.4*
CC(=O)c1c(C)[nH]c(C(=O)OCC(=O)c2c(N)n(C)c(=O)n(C)c2=O)c1C	0.0	0.6	55.9*	x	x	2.2	x
CC(C)NC(=O)NS(=O)(=O)c1cnccc1N1CCCCC1	-1.0	-4.4	17.6	-2.3	0.8	x	x
COc1cccc(OC)c1C(=O)N1CCN(Cc2ccccc2C(F)(F)F)CC1	-0.8	-0.9	22.2	0.1	1.9	x	x
CCCCCCCCCCCCCCCC[n+]1ccc(C(N)=O)cc1	1.2	-1.3	78.1*	-0.7	21.0	77.0*	57.4*
O=c1[nH]c(Nc2nc3ccccc3o2)nc2c1CCCC2	30.3	-0.8	100.3*	-2.8	-4.8	75.5*	78.7*
O=C(CSCC(=O)Nc1ccccc1)N/N=C/c1c(O)ccc2ccccc12	-3.8	-1.6	78.9*	2.0	3.1	72.2*	28.3
O=C(CCCN1C(=O)/C(=C\c2cccs2)SC1=S)Nc1ccc(O)cc1	0.1	-0.7	77.8*	21.6	-7.7	70.9*	31.8
COC(=O)c1ccc2nc(C3CCCCC3)c(Cc3ccccc3C(F)(F)F)n2c1	x	x	x	-5.5	-1.8	x	x
COc1ccc(NS(=O)(=O)c2cccs2)cn1	0.7	-0.3	79.4*	-2.7	-4.1	11.5	x
Cc1ccc(C)c(NS(=O)(=O)c2ccc(-c3cnc(C4CC4)o3)cc2)c1	0.8	13.0	71.3*	5.3	-8.7	54.8*	80.5*
O=C1NC(c2ccccc2)(C(F)(F)F)C(=O)N1Cc1cccnc1 (stereo not given)	-1.2	-3.1	21.4	-0.7	-1.4	x	x
Cn1c(/C(C#N)=C(\O)c2ccc([N+](=O)[O-])cc2)nc2ccccc21	4.0	9.7	85.7*	-4.3	-0.5	27.2	x
CC(C)Cc1nc2oc3c(Cl)ncnc3c2c2c1CCCC2	0.9	6.5	67.8*	24.6	9.0	9.2	x
O=C(C1CC1)N1c2ccccc2Sc2ccccc21	5.2	-6.4	61.4*	-1.4	-7.5	55.4*	75.0*
CC(=O)Nc1ccc(NS(=O)(=O)c2ccc(-c3cnc(C4CC4)o3)cc2)cc1	2.8	-3.0	42.7	-1.7	-1.8	x	x
SMILES	CHOP UPR activ	XBP1 UPR activ	Mdm2 MdmX PPI	Exocytosis inh	ABHD5 PLIN5 PPI	Mdm2-MdmX conf	FLuc counter
O=C(Nc1nc(-c2ccncc2)cs1)c1ccc(F)cc1	1.4	2.2	66.3*	-2.1	10.5	22.2	x
Cc1cc(C)c(NC(=O)CNC(=O)CSc2nnc(N)s2)c(C)c1	1.6	2.5	7.3	1.2	-2.6	x	x
Cc1ccc(OCC(=O)NNC(=S)NC(=O)c2cccs2)c(C)c1	-0.3	-1.0	51.5*	0.4	-10.6	9.1	x
O=C(COC(=O)c1ccc2[nH]c3c(c2c1)CCCC3)Nc1ccc(Cl)cc1Cl	0.0	1.0	31.0	0.6	-2.0	x	x
O=C(Nc1ccc(Cc2ccc(NC(=O)C3CC3)cc2)cc1)C1CC1	2.9	3.8	56.9*	-1.9	3.5	14.7	x
O=c1c2ccccc2cnn1CCOc1cccc(Br)c1	9.8	6.8	-36.6	31.6	-11.9	x	x
COc1ccc(-n2cc(-c3ccccc3)c3c(N4CCN(CCO)CC4)ncnc32)cc1	2.1	2.0	51.4*	26.9	5.0	16.0	x
CSc1nc2sc(-c3ccccc3)cc2c(=O)n1N	-1.5	1.1	68.2*	0.1	-4.2	40.5*	164.1*
COc1cccc(N2CCN(C(=O)c3ccc(CS(=O)c4ccccc4C)o3)CC2)c1 (stereo not given)	-0.1	9.6	50.9*	4.4	3.9	50.5*	73.8*
CCN1CCN(c2ccc(S(=O)(=O)N3CCCCC3)cc2NC(=O)/C=C/c2cc(OC)ccc2OC)CC1	5.9	1.7	100.4*	59.8*	16.8	44.8*	63.2*
COc1ccc2c(c1)O[C@H](c1ccc3c(c1)OCO3)[C@@H](OC(=O)Nc1cc(OC)c(OC)c(OC)c1)C2=O	0.1	4.0	61.3*	x	x	62.3*	66.9*
COc1ccc2c(c1)CCCC21SC(NC(C)=O)=NN1C(C)=O (stereo not given)	0.7	-1.8	-0.9	8.3	3.3	x	x
O=C(CSc1nnnn1-c1ccccc1)Nc1ncc(Cc2cc(Cl)ccc2Cl)s1	0.6	-0.1	37.6	-5.1	-11.7	x	x
N#CC(Cc1cccc(CC(C#N)(c2ccccc2)c2ccccc2)c1)(c1ccccc1)c1ccccc1	5.0	-3.8	18.9	6.2	-8.6	x	x
CCN1CCN(c2ccc(S(=O)(=O)N3CCCCC3)cc2NC(=O)c2ccccc2)CC1	0.8	-0.8	26.3	0.3	-0.6	x	x

From PubChem
